Laboratory results published in ChEMBL document CHEMBL4138211, “Regio- and stereoselective synthesis of dispirooxindole-pyrrolocarbazole hybrids via 1,3-dipolar cycloaddition reactions: Cytotoxic activity and SAR studies” (Eur J Med Chem, 2018).
Calls of active or inactive are those of the source. No cut-off for these calls is given here.

Legend:
MCF7 [1] = experiment: Antiproliferative activity against human MCF7 cells after 48 hrs by MTT assay; type: functional, cell-based; settings: for IC50: MCF7, 48 h
In short: (§1)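 Cells grown 1×10⁴/well for 48 h to about 75% confluence. Medium then replaced with fresh medium containing serially diluted compounds, followed by a further 48 h. MTT added for 4 h at 37 °C and formazan dissolved in DMSO for 10 min. OD read at 620 nm. IC50 taken from the viability–concentration survival curve. Three independent experiments, each in triplicate.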

A549 [2] = experiment: Antiproliferative activity against human A549 cells after 48 hrs by MTT assay; type: functional, cell-based; settings: for IC50: A549, 48 h; in short: as §1
MCF7 [3] = experiment: Induction of apoptosis in human MCF7 cells assessed as cell shrinkage after 24 hrs by brightfield inverted light microscopic analysis; type: functional, cell-based
MCF7 [4] = experiment: Induction of apoptosis in human MCF7 cells assessed as membrane blebbing after 24 hrs by brightfield inverted light microscopic analysis; type: functional, cell-based
MCF7 [5] = experiment: Induction of apoptosis in human MCF7 cells assessed as formation of floating cells after 24 hrs by brightfield inverted light microscopic analysis; type: functional, cell-based
A549 [6] = experiment: Induction of apoptosis in human A549 cells assessed as cell shrinkage after 24 hrs by brightfield inverted light microscopic analysis; type: functional, cell-based
A549 [7] = experiment: Induction of apoptosis in human A549 cells assessed as membrane blebbing after 24 hrs by brightfield inverted light microscopic analysis; type: functional, cell-based
A549 [8] = experiment: Induction of apoptosis in human A549 cells assessed as formation of floating cells after 24 hrs by brightfield inverted light microscopic analysis; type: functional, cell-based
MCF7 [9] = experiment: Induction of apoptosis in human MCF7 cells assessed as nuclear fragmentation after 24 hrs by DAPI staining-based fluorescence microscopic analysis; type: functional, cell-based
In short: (§2)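 Cells plated on glass coverslips and treated for 24 h, then fixed. Permeabilised with 0.2% Triton X-100 for 10 min at room temperature. DAPI applied for 3 min under a coverslip. Nuclei inspected by fluorescence microscopy for condensed chromatin and fragmentation, against untreated cells.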

A549 [10] = experiment: Induction of apoptosis in human A549 cells assessed as nuclear fragmentation after 24 hrs by DAPI staining-based fluorescence microscopic analysis; type: functional, cell-based; in short: as §2
MCF7 [11] = experiment: Induction of apoptosis in human MCF7 cells by acridine orange/ethidium bromide staining-based fluorescence microscopic analysis; type: functional, cell-based
In short: (§3)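 Treated cells collected and washed in PBS (pH 7.2). Stained with a 1:1 AO/EtBr mixture (each dye […] in water) and held 2 min. Washed twice in PBS and viewed by fluorescence microscopy at 400× with 480 nm excitation. Green intact-membrane cells distinguished from orange/red membrane-damaged cells.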

MCF7 [12] = experiment: Induction of apoptosis in human MCF7 cells assessed as nuclear condensation by acridine orange/ethidium bromide staining-based fluorescence microscopic analysis; type: functional, cell-based; in short: as §3
MCF7 [13] = experiment: Induction of apoptosis in human MCF7 cells assessed as damaged cell membranes by acridine orange/ethidium bromide staining-based fluorescence microscopic analysis; type: functional; in short: as §3
A549 [14] = experiment: Induction of apoptosis in human A549 cells by acridine orange/ethidium bromide staining-based fluorescence microscopic analysis; type: functional, cell-based; in short: as §3
MCF7 [15] = experiment: Induction of apoptosis in human MCF7 cells assessed as chromatin condensation after 24 hrs by DAPI staining-based fluorescence microscopic analysis; type: functional, cell-based; in short: as §2

## Cc1ccc2[nH]c3c(c2c1)CC[C@]1(C3=O)[C@@H](c2cccs2)[C@@H](c2ccccc2)N[C@@]12C(=O)Nc1ccccc12
MCF7 [1]
  Activity: Dose-dependent effect
  IC50: 14 µM
A549 [2]
  Activity: Dose-dependent effect
  IC50: 15 µM
MCF7 [3]
  Activity: Dose-dependent effect
MCF7 [4]
  Activity: Dose-dependent effect
MCF7 [5]
  Activity: Dose-dependent effect
A549 [6]
  Activity: Dose-dependent effect
A549 [7]
  Activity: Dose-dependent effect
A549 [8]
  Activity: Dose-dependent effect
MCF7 [9]
  Activity: Active
A549 [10]
  Activity: Active
MCF7 [11]
  Activity: Active
MCF7 [12]
  Activity: Active
MCF7 [13]
  Activity: Active
A549 [14]
  Activity: Active

## Cc1ccc2[nH]c3c(c2c1)CC[C@]1(C3=O)[C@@H](c2ccccc2)[C@@H](c2ccccc2)N[C@@]12C(=O)Nc1ccccc12
MCF7 [1]
  Activity: Dose-dependent effect
  IC50: 19 µM
A549 [2]
  Activity: Dose-dependent effect
  IC50: 18 µM
MCF7 [3]
  Activity: inactive
MCF7 [4]
  Activity: inactive
MCF7 [5]
  Activity: inactive
A549 [6]
  Activity: inactive
A549 [7]
  Activity: inactive
A549 [8]
  Activity: inactive
MCF7 [9]
  Activity: Active
MCF7 [15]
  Activity: Active
A549 [10]
  Activity: inactive
MCF7 [11]
  Activity: inactive
MCF7 [12]
  Activity: inactive
MCF7 [13]
  Activity: inactive
A549 [14]
  Activity: inactive

## O=C1Nc2ccccc2[C@]12N[C@H](c1ccccc1)[C@H](c1ccccc1)[C@@]21CCc2c([nH]c3ccccc23)C1=O
MCF7 [1]
  Activity: Dose-dependent effect
  IC50: 15 µM
A549 [2]
  Activity: Dose-dependent effect
  IC50: 17 µM
MCF7 [3]
  Activity: inactive
MCF7 [4]
  Activity: inactive
MCF7 [5]
  Activity: inactive
A549 [6]
  Activity: inactive
A549 [7]
  Activity: inactive
A549 [8]
  Activity: inactive
MCF7 [9]
  Activity: Active
A549 [10]
  Activity: inactive
MCF7 [11]
  Activity: inactive
MCF7 [12]
  Activity: inactive
MCF7 [13]
  Activity: inactive
A549 [14]
  Activity: inactive

## O=C1Nc2ccccc2[C@]12N[C@H](c1ccccc1)[C@H](c1ccccc1)[C@@]21CCc2c([nH]c3ccc(Cl)cc23)C1=O
MCF7 [1]
  Activity: Dose-dependent effect
  IC50: 18 µM
A549 [2]
  Activity: Dose-dependent effect
  IC50: 15 µM
MCF7 [3]
  Activity: inactive
MCF7 [4]
  Activity: inactive
MCF7 [5]
  Activity: inactive
A549 [6]
  Activity: inactive
A549 [7]
  Activity: inactive
A549 [8]
  Activity: inactive
MCF7 [9]
  Activity: Active
MCF7 [15]
  Activity: Active
A549 [10]
  Activity: inactive
MCF7 [11]
  Activity: inactive
MCF7 [12]
  Activity: inactive
MCF7 [13]
  Activity: inactive
A549 [14]
  Activity: inactive

## COc1ccc([C@H]2[C@@H](c3ccccc3)N[C@@]3(C(=O)Nc4ccccc43)[C@]23CCc2c([nH]c4ccc(Cl)cc24)C3=O)cc1
MCF7 [1]
  Activity: Dose-dependent effect
  IC50: 19 µM
A549 [2]
  Activity: Dose-dependent effect
  IC50: 18 µM
MCF7 [3]
  Activity: inactive
MCF7 [4]
  Activity: inactive
MCF7 [5]
  Activity: inactive
A549 [6]
  Activity: inactive
A549 [7]
  Activity: inactive
A549 [8]
  Activity: inactive
MCF7 [9]
  Activity: Active
MCF7 [15]
  Activity: Active
A549 [10]
  Activity: inactive
MCF7 [11]
  Activity: inactive
MCF7 [12]
  Activity: inactive
MCF7 [13]
  Activity: inactive
A549 [14]
  Activity: inactive

## COc1ccc([C@H]2[C@@H](c3ccccc3)N[C@@]3(C(=O)Nc4ccccc43)[C@]23CCc2c([nH]c4ccccc24)C3=O)cc1
MCF7 [1]
  Activity: Dose-dependent effect
  IC50: 17 µM
A549 [2]
  Activity: Dose-dependent effect
  IC50: 21 µM

## O=C1Nc2ccccc2[C@]12N[C@H](c1ccccc1)[C@H](c1cccs1)[C@@]21CCc2c([nH]c3ccccc23)C1=O
MCF7 [1]
  Activity: Dose-dependent effect
  IC50: 15 µM
A549 [2]
  Activity: Dose-dependent effect
  IC50: 16 µM
MCF7 [3]
  Activity: inactive
MCF7 [4]
  Activity: inactive
MCF7 [5]
  Activity: inactive
A549 [6]
  Activity: inactive
A549 [7]
  Activity: inactive
A549 [8]
  Activity: inactive
MCF7 [9]
  Activity: Active
A549 [10]
  Activity: inactive
MCF7 [11]
  Activity: inactive
MCF7 [12]
  Activity: inactive
MCF7 [13]
  Activity: inactive
A549 [14]
  Activity: Active

## COc1ccc([C@H]2[C@@H](c3ccccc3)N[C@@]3(C(=O)Nc4ccccc43)[C@]23CCc2c([nH]c4ccc(C)cc24)C3=O)cc1
MCF7 [1]
  Activity: Dose-dependent effect
  IC50: 18 µM
A549 [2]
  Activity: Dose-dependent effect
  IC50: 20 µM
MCF7 [3]
  Activity: inactive
MCF7 [4]
  Activity: inactive
MCF7 [5]
  Activity: inactive
A549 [6]
  Activity: inactive
A549 [7]
  Activity: inactive
A549 [8]
  Activity: inactive
MCF7 [9]
  Activity: Active
MCF7 [15]
  Activity: Active
A549 [10]
  Activity: inactive
MCF7 [11]
  Activity: inactive
MCF7 [12]
  Activity: inactive
MCF7 [13]
  Activity: inactive
A549 [14]
  Activity: inactive
